Pemphigus Ab inh = human desmoglein-3 autoantibody binding inhibition; P32926; DSG3-coupled beads, scFv-anti-DSG3-GFP binding, flow cytometry; stronger effect = lower value; binding (percent of control), % at 10 µM; 310,000 tested, 0.48% active;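 active means binding more than 3 SD below its plate's average and above zero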;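 further: hits lower antibody fragment binding to DSG3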
CHT inh = inhibits the human high affinity choline transporter; Q9GZV3; CHT-expressing cells, membrane potential dye, choline response; stronger effect = lower value; B-score at 10 µM; 310,000 tested, 0.86% active;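 active means B-score over 3 SD under the library average, and starting fluorescence ratio not unusually high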;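 further: choline stimulus applied at its EC90 after an EC20 pre-addition; B-score computed on integrated fluorescence ratio after choline addition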
GPR7 antag = blocks human GPR7 receptor signaling; P48145; GPR7-expressing cells, fluorescence antagonist assay; 290,000 tested, 1.1% active; AID 1861; inhibition, % at 4.4 µM; in the data active means inhibition above about 16%, passing the limit was not always enough;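 further: cells stimulated with the agonist NPW; 0% = agonist with vehicle and 100% = vehicle without agonist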
pCIP destab = compounds decreasing mouse p/CIP protein stability. Q05BA5. F442A p/CIP-EGFP cells, EGFP fluorescence, 16 h. decrease of EGFP signal, % at 10 µM. 290,000 tested, 0.01% active. AID 1984;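 active means EGFP signal decrease of at least 30% at 10 µM or well 3 SD below plate mean, unless failing retest; inactive means the rest, including hits failing retest or dose response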
T cell HTS = modulates CD8 T cell binding to vesicles. 2C CD8+ T cell-vesicle binding, flow cytometry; stronger effect = lower value. response (vesicle binding), % at 7 µM. 330,000 tested, 0.068% active. AID 2052;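 active means response, share of CD8 T cells binding vesicles, and their 90th percentile fluorescence all below set limits, cut at about 80% in these data, passing the limit was not always enough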;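 further: values below 100% mean blocked vesicle binding to the CD8+ T cells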
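Assay system: 2C TCR transgenic mouse naive CD8+ T cells, MACS-purified | Read-out: CD8+ gate FL2 mean fluorescence as % of same-row positive control | Signal: High-throughput flow cytometry with anti-B7-1 and anti-CD8 staining | Timing: Binding step 1.5 h, 37 °C, antibody labelling 20 min, ice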
CHT allo act = human CHT allosteric activation | Q9GZV3 | CHT-expressing cells, membrane potential dye, choline EC20; stronger effect = higher value; LV-AA mutant CHT in HEK293 cells | B-score at 10 µM | 310,000 tested, 0.49% active | AID 488977;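 active means initial fluorescence not abnormally high and integrated response B-score, plate-corrected, over 3 SD above library mean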
GPR7 antag cf = confirmation of human GPR7 antagonists. 2,400 tested, 52% active. GPR7-expressing cells, calcium fluorescence antagonist mode. AID 1952. inhibition, % at 4.4 µM. shares compounds with GPR7 antag; in the data active means inhibition above about 24%;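 further: stimulated with the GPR7 agonist NPW; 0% = agonist plus vehicle and 100% = vehicle alone without agonist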
MCHR1 antagonist = antagonizes human MCHR1, a GPR7 antagonist counter-screen. shares compounds with GPR7 antag. MCHR1-expressing cells, fluorescence antagonist assay. inhibition, % at 4.4 µM. 2,400 tested, 62% active; in the data active means inhibition above about 22%;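 further: 0% = vehicle with agonist and 100% = vehicle without agonist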
Active calls of the source: *. A selection: hits, their analogues and other compounds. The true share with any hit is near 2.3%.

`COc1ccc2[nH]c3c(=O)n(CCCC(=O)NC4CCCCC4C)c(=S)[nH]c3c2c1` (centres undefined) gave Pemphigus Ab inh 97.1, CHT inh inactive, GPR7 antag 22.0*, pCIP destab 1.6, T cell HTS 386.4, CHT allo act inactive, GPR7 antag cf -4.2 and MCHR1 antagonist -2.2.
For COc1ccccc1-c1cc(C(=O)N2CCCC2)no1 the results were Pemphigus Ab inh 98.0, CHT inh inactive, GPR7 antag -13.2, pCIP destab -18.9, T cell HTS 309.2 and CHT allo act inactive.
`CCCCc1c(C)nc2cc(-c3ccco3)[nH]n2c1=O` gave Pemphigus Ab inh 104.3, CHT inh inactive, GPR7 antag -1.9, pCIP destab -10.8, T cell HTS 554.5 and CHT allo act inactive.
Screening N#Cc1c(=O)c2nc(NCCCO)ncc2n2c(=O)c3ccccc3[nH]c12 returned Pemphigus Ab inh 100.2, CHT inh inactive, GPR7 antag -20.2, pCIP destab -18.6, T cell HTS 118.4 and CHT allo act inactive.
O=C(c1ccc(CS(=O)c2ccccc2Cl)o1)N1CCOCC1 (centres undefined) was read as Pemphigus Ab inh inconclusive, CHT inh inactive, GPR7 antag 0.3, pCIP destab -2.3, T cell HTS 387.4 and CHT allo act inactive.
CCc1ccc(NC(=O)CSc2ccc(-c3sc(C)nc3C)nn2)cc1 was read as Pemphigus Ab inh 117.4, CHT inh inactive, GPR7 antag 31.2*, pCIP destab -7.9, T cell HTS 334.7, CHT allo act inactive, GPR7 antag cf 41.4* and MCHR1 antagonist 76.1*.
`COc1ccc(N=C2SCC(c3ccc([N+](=O)[O-])cc3)=NN2CCO)cc1` gave CHT inh inactive, GPR7 antag 31.8*, pCIP destab 0.4, T cell HTS 621.7, CHT allo act inactive, GPR7 antag cf 28.1* and MCHR1 antagonist 40.1*.
`CCOCCOC(=O)C(C)Oc1ccc(Oc2ncc(Cl)cc2Cl)cc1` (centres undefined) gave Pemphigus Ab inh 114.9, CHT inh inactive, GPR7 antag -5.3, pCIP destab -9.4, T cell HTS 621.4 and CHT allo act inactive.
Screening COc1ccc(C(=O)C2CCCN(Cc3cccn3-c3nccs3)C2)cc1OC (centres undefined) returned Pemphigus Ab inh 103.7, CHT inh inactive, GPR7 antag -5.9, pCIP destab -4.0, T cell HTS 257.1 and CHT allo act inactive.
Screening O=C(Nc1ccc(Br)cc1)Nc1ccccc1Cl returned Pemphigus Ab inh 97.9, CHT inh inactive, GPR7 antag 73.0*, pCIP destab -13.5, T cell HTS 79.9, CHT allo act inactive, GPR7 antag cf 78.9* and MCHR1 antagonist 62.8*.
COc1cccc(CNC(=O)[C@H](C)NC(=O)N2CC(=O)Nc3ccccc32)c1 was read as Pemphigus Ab inh 100.3.
O=C(Nc1ccc([N+](=O)[O-])cc1)c1ccc(Cn2cc([N+](=O)[O-])cn2)cc1 was read as Pemphigus Ab inh 102.0, CHT inh inactive, GPR7 antag 23.8*, pCIP destab -10.0, T cell HTS 192.7, CHT allo act inactive, GPR7 antag cf 66.5* and MCHR1 antagonist 72.2*.
CCNC(=O)c1ccc(NC(=O)CC2SC(N3CCCCC3)=NC2=O)cc1 (centres undefined) was read as T cell HTS inactive.
Screening CCCCN1/C(=C/c2cccc[n+]2C)Sc2cc(NC(C)=O)ccc21 returned Pemphigus Ab inh 104.1, CHT inh inactive, GPR7 antag 5.5, pCIP destab -4.4, T cell HTS 210.5 and CHT allo act inactive.
Screening O=[N+]([O-])c1ccc(C2=NN(CCO)C(=Nc3ccc(OC(F)(F)F)cc3)SC2)cc1 returned Pemphigus Ab inh 105.7, CHT inh inactive, GPR7 antag 27.6*, pCIP destab -3.2, T cell HTS 214.7, CHT allo act inactive, GPR7 antag cf 54.2* and MCHR1 antagonist 36.9*.
Screening Cc1cccc(NC(=O)COC(=O)CN2C(=O)c3ccccc3C2=O)c1 returned Pemphigus Ab inh 101.7.
Screening O=C(COC(=O)CNC(=O)c1ccc(Cl)cc1Cl)NCC1CCCO1 (centres undefined) returned Pemphigus Ab inh 106.3, CHT inh inactive, T cell HTS 553.9 and CHT allo act inactive.
